Many of the other results were omitted from the sample, so hits are more common in it than they were.
Insulin prom act – TRM-6 insulin promoter activation; TRM-6 cells, insulin promoter eGFP reporter, imaging; plate-scaled: unstimulated 0, stimulated control 100; activation, % at 2 µM; 130,000 compounds, 0.81% hits; AID 1296;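 active means activation at 2 µM above a set limit, confirmed on inspection of the cell images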;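 further: share of cells whose green reporter signal exceeds an intensity cutoff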
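System – human fetal islet-derived TRM-6 cells with tamoxifen-inducible insulin promoter–eGFP reporter · Amount – 1,000 cells per well · Schedule – overnight tamoxifen, then two-day compound incubation at 37 °C · Detection – high-content imaging of fixed cells with Hoechst nuclear stain · Read-out – percent cells above green-intensity threshold, converted to percent activation versus plate controls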
* = called active by the depositor; [ ] = remark or other dose.

SMILES	Insulin prom act
O=C(N/N=C\c1ccc(-c2ccc([N+](=O)[O-])cc2)o1)c1ccc2c(c1)OCO2	-3
NC1=NC(=O)C(CC(=O)c2ccc(Cl)cc2)S1 (configuration not stated)	3
CCOC(=O)c1sc2nc(-c3cccnc3)ccc2c1N	-71
O=C1OC(C(=O)O)Cc2ccccc21 (configuration not stated)	271
CCn1c(SCC(=O)NC(=O)NC(C)(C)C)nc2ccccc21	129*
Cc1onc(-c2ccccc2Cl)c1C(=O)Nc1ccc(N2CCOCC2)cc1	7
CCOc1ccc(N=Nc2c(C)noc2C)cc1	0
Cc1cc(NC(=O)CSc2nc(-c3ccccc3)cs2)no1	103
CCOC(=O)NC1(C(F)(F)F)NC(=O)N(c2ccc(F)cc2)C1=O (configuration not stated)	7
O=C(NCCCN1CCCC1=O)C1CCN(S(=O)(=O)N2CCOCC2)CC1	131
CCCNc1nc(N)nc(-c2cc(Cl)ccc2OC)n1	0
C=CCn1c(SCC(=O)c2ccc(OC)cc2)nnc1-c1cc2cccc(OC)c2o1	-5
CC(=O)Nc1ccc(-c2csc(NCc3ccco3)n2)cc1	3
CC(=O)OC(COc1cccc(C)c1)Cn1cnc2ccccc21 (configuration not stated)	407*
COc1ccc2c(c1)c(C(O)CN1CCC(Cc3ccccc3)CC1)c(C)n2C (configuration not stated)	-2
CC1=CC(C)(C)n2c(O)c(N=N)c3cc(C)cc1c32	-6
CC(C)Cc1nc(N2CCN(C(=O)c3ccco3)CC2)c(C#N)c2c1CCC2	-8
CC(C)(C)C(=O)NCCCc1ccccc1	-3
O=C1c2ccccc2NC(c2ccccn2)N1c1ccccc1F (configuration not stated)	-3
CCOC(=O)N1CCC(NC(=O)CCc2c(C)nc3c(c(C)nn3C(C)(C)C)c2C)CC1	4
O=C(Nc1ccccc1C(=O)N/N=C/c1ccncc1)c1ccccc1	6
COc1ccc2c(c1)-c1ccccc1S(=O)(=O)N2C(C)=O	184*
CCN(CC)CCCNC(=O)C1c2ccccc2C(=O)N(C)C1c1ccc(OC)cc1 (configuration not stated)	-9
CN(C)CCCN(C(=O)c1ccco1)c1nc2ccc(Cl)cc2s1	0
c1cc2c(cc1CN1CCOCC1)OCO2	3
SMILES	Insulin prom act
c1ccc(-c2nc3nc4ccccc4nc3n2Cc2ccco2)cc1	200*
COc1cccc(-n2c(Cc3cc(=O)[nH]c(=O)[nH]3)nnc2SCc2cccc(C(F)(F)F)c2)c1	7
COC(=O)c1[nH]c2ccccc2c1NC(=O)CN1CCN(C(=O)c2ccco2)CC1	-91
CCOc1cccc(C(=O)N2CCCCC2c2cccnc2)c1 (configuration not stated)	164*
COc1cccc(NC(=S)NNC(=O)Cn2nc(C(F)(F)F)cc2C)c1	8
COC(=O)Nc1nn(-c2ccc(OC)cc2)c(=O)c(C#N)c1C	287*
CCS(=O)(=O)c1ccc(O)c(NC(=O)c2cc(OC)c(OC)c(OC)c2)c1	0
COc1cc(C(=O)NCc2nnc(SCC(=O)Nc3nc4ccccc4s3)o2)cc(OC)c1OC	4
CCN1/C(=C/C=C/c2oc3ccc(-c4ccccc4)cc3[n+]2CC)Oc2ccc(-c3ccccc3)cc21	809*[fluoresces]
C=CCn1c(SCN2C(=O)c3ccccc3C2=O)nc2ccc(Cl)cc2c1=O	-7
COc1cc(NC(=S)N2CCC(C(O)(c3ccccc3)c3ccccc3)CC2)cc(OC)c1	-3
Brc1ccc(CSc2nnc3ccccn23)cc1	0
Cc1c(N=C/C=C2/N(C)c3ccccc3C2(C)C)c(=O)n(-c2ccccc2)n1C	30
S=C1NCCNC(=S)NCCOCCOCCN1	0
O=C(CCCCCCCC(=O)NCC1CCCO1)NCC1CCCO1 (configuration not stated)	-3
N#CCCn1cc(/C=C2\NC(=S)N(c3ccccc3)C2=O)c(-c2ccc(-c3ccccc3)cc2)n1	6
CC(C)(C)c1csc(NC(=O)Cn2c(=O)oc3ccccc32)n1	429*
CCN1/C(=C/c2ccc3cc(C)cc(C)c3[n+]2CC)Sc2cc(C)ccc21	413*
Cc1sc(NC(=O)CN2CCOCC2)c(C(=O)c2ccccc2)c1C	75*
COC(CN(C(=O)CCl)C(C(=O)NC1CCCCC1)c1ccc(C)cc1)OC (configuration not stated)	7
Cc1c(NC(=O)c2n[nH]c(=O)c3ccccc23)c(=O)n(-c2ccccc2)n1C	-4
CC(=O)c1cccc(N(CC(=O)Nc2ccc(F)cc2)S(C)(=O)=O)c1	3

Assay outcomes as filed in PubChem.
